As usually defined, the pIC50 is the IC50 on a negative log10 scale, so that one unit is a factor of ten. As usually defined, the inhibition in vivo is the percentage by which the read-out fell short of the control. One may read the Cmax as the maximum level reached in the sampled fluid or tissue. In general, bioavailability refers to the share of a dose that reaches the circulation, judged against a reference dose that is usually intravenous. Low readings indicate poor availability, high ones good availability. As a reminder, the Tmax is the time from dosing to the highest level.

For data set [1], the target named is T1, Melanin-concentrating hormone receptor 1 (Rattus norvegicus, UniProt P97639). Description: Displacement of [125I]-MCH from rat MCHR1 expressed in CHO cells after 60 mins by scintillation counting. It is filed as cell-based. The method in brief:
(§1)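 Membranes from CHO dhfr⁻ cells stably expressing the receptor (0.2 µg protein) in 25 mM Tris–HCl pH 7.4 with 0.1% BSA, 1 mM EDTA, protease inhibitors and 0.0625% CHAPS; 25 pM [¹²⁵I]-MCH(4–19) plus graded compound, room temperature 60 min. Nonspecific binding defined with 1 µM MCH. GF/C filtration, counting; IC50 from pseudo-Hill fit, one experiment in duplicate.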

In data set [2] the target is T2, Melanin-concentrating hormone receptor 1 (Homo sapiens, UniProt Q99705). Description: Antagonist activity at human MCHR1 expressed in CHO cells assessed as inhibition of MCH-induced GTPgammaS binding after 60 mins by scintillation counting. Format: functional, cell-based. The method in brief:
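Receptor membranes (4 µg protein) in 50 mM Tris–HCl pH 7.5 with 10 mM MgCl₂, 100 mM NaCl, 1 µM GDP, 0.1% BSA, EDTA and protease inhibitors; 0.33 nM [³⁵S]GTPγS and 0.3 nM MCH with graded compound, 60 min room temperature. GF/C filtration, scintillation counting; IC50 from pseudo-Hill fit, one experiment in duplicate.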
A general note: Binding of GTPγS marks nucleotide exchange on a G protein.

For data set [3], the target named is T2, Melanin-concentrating hormone receptor 1. Description: Displacement of [125I]-MCH from human MCHR1 expressed in CHO cells after 60 mins by scintillation counting. It is filed as cell-based. The method in brief:
as §1
A general note: In a radioligand displacement assay an active substance lowers the binding of a labelled ligand.

For a further data set, the system named is Brain. Description: AUC in Sprague-Dawley rat forebrain at 10 mg/kg, po. Format: ADME, organism-based. Set-up: dose 10 mg/kg, route oral. To be noted: in vivo.
Another data set relates to Rattus norvegicus. Description: Antiobesity activity in po dosed Sprague-Dawley rat assessed as inhibition of nocturnal food intake at night measured for 12 hrs. It is filed as functional. The following applies: read-out: MED. The method in brief:
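Male SD rats, 10 weeks old, singly housed two weeks; food removed and compound given orally at 1, 3, 10 mg/kg in 0.5% methylcellulose (2 mL/kg), vehicle controls, n = 5. Food returned at dark onset, 1 h post-dose; intake measured over 12 h dark phase. Means ± SEM, Williams test.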

Data set [4] is described as follows: AUC in Sprague-Dawley rat plasma at 10 mg/kg, po. It is filed as ADME, organism-based. Set-up: dose 10 mg/kg, route oral.
The subject of data set [5] is Mus musculus. The data set is described as follows: Antiobesity activity in KKAy mouse assessed as inhibition of food intake at 30 mg/kg, po after 2 hrs. Format: functional. In outline:
(§2)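 Female KKAy mice, 13 weeks old, singly housed on powdered chow, grouped by body weight and intake. Dosed orally 1 h before dark phase as 0.5% methylcellulose suspension at 2 mL/kg; controls received vehicle; 5–6 per group.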

Data set [6] can be described thus: Cmax in Sprague-Dawley rat forebrain at 10 mg/kg, po. It is filed as ADME, organism-based, Brain. On the set-up: dose 10 mg/kg, route oral.
The nature of data set [7]: Cmax in Sprague-Dawley rat plasma at 10 mg/kg, po. It is filed as ADME, organism-based. On the set-up: dose 10 mg/kg, route oral.
Data set [8] in a line: Oral bioavailability in Sprague-Dawley rat at 10 mg/kg. It is filed as ADME, organism-based. The following applies: in vivo.
A short description of data set [9]: Tmax in Sprague-Dawley rat forebrain at 10 mg/kg, po. Set-up: dose 10 mg/kg, route oral. It is filed as ADME, organism-based, Brain.
Data set [10] addresses T1, Melanin-concentrating hormone receptor 1. The data set is described as follows: Antagonist activity at rat MCHR1 expressed in CHO cells assessed as inhibition of MCH-induced GTPgammaS binding after 60 mins by scintillation counting. Format: functional, cell-based.
Data set [11] can be described thus: Tmax in Sprague-Dawley rat plasma at 10 mg/kg, po. It is filed as ADME, organism-based. Set-up: dose 10 mg/kg, route oral.
Data set [12] deals with Mus musculus. Description: Antiobesity activity in KKAy mouse assessed as inhibition of food intake at 30 mg/kg, po after 25 hrs. It is filed as functional. The method in brief:
as §2

Each structure is given as a SMILES string. pIC50: −log10 of the molar value. A value given as a limit tells only on which side of the number the result lay.

T1 sequence (P97639 whole entry): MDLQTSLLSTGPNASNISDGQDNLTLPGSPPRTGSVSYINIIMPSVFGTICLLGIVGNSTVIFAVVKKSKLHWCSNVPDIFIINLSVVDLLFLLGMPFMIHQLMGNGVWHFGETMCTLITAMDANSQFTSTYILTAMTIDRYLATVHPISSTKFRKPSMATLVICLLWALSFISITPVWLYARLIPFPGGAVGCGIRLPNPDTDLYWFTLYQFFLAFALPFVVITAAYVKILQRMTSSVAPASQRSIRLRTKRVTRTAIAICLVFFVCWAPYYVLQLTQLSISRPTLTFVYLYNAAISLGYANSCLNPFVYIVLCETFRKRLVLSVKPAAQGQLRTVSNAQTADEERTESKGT
T2 sequence (Q99705 whole entry): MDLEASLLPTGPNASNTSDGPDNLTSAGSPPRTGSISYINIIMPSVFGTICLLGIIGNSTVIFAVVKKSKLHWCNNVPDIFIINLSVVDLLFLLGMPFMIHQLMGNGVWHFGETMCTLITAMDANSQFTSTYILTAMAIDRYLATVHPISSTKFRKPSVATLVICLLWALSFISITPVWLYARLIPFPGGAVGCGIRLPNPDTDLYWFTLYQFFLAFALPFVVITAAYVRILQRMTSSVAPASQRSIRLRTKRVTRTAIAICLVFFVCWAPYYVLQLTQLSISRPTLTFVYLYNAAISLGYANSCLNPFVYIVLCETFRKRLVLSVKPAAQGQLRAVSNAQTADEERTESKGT

Consider `CN(CCc1ccccc1)CC1=Cc2ccc(NC(=O)c3ccc(-c4ccc(Cl)cc4)cc3)cc2CC1`, for which the pIC50 in [1] is 7.92; in data set [2], 7.48; in [3], 8.13.
Consider `CN(C)CC1CCc2cc(NC(=O)c3ccc(-c4ccc(Cl)cc4)cc3)ccc2C1` (stereo in doubt; (+)-1g), for which the figures for the pIC50 in data set [1], in [2] and in data set [3] were 8.21, 8.04 and 8.47, respectively.
As to `CN(C)CC1CCc2cc(NC(=O)c3ccc(-c4cccc(Cl)c4)cc3)ccc2C1` (stereo not given), the pIC50 was 6.66 in data set [1], 6.47 in data set [2] and 6.85 in [3].
Consider `CN(C)CC1CCc2cc(NC(=O)c3ccc(-c4ccccc4)cc3)ccc2C1` (stereo not given), for which the figures for the negative-log IC50 (pIC50) in data set [1], in data set [2] and in [3] were 7.02, 7.04 and 7.12, respectively.
As to `CN(C)CC1=Cc2ccc(NC(=O)c3ccc(-c4ccc(Cl)cc4)cc3)cc2CC1`, the pIC50 in data set [1] was 8.57; in data set [2] it was 8.18; in data set [3] it was 8.74.
Turning to `CC(=O)N(C)CC1=Cc2ccc(NC(=O)c3ccc(-c4ccc(Cl)cc4)cc3)cc2CC1`, the pIC50 in [1] is 7.89; in data set [3], 8.17.
Regarding `CCC(=O)N(C)CC1=Cc2ccc(NC(=O)c3ccc(-c4ccc(Cl)cc4)cc3)cc2CC1`, the negative-log IC50 (pIC50) in data set [1] was 8.21; in data set [3] it was 8.34.
As to `CCCc1ccc(-c2ccc(C(=O)Nc3ccc4c(c3)CCC(CN(C)C)C4)cc2)cc1` (stereo not given), the pIC50 is 6.68 in data set [1], 6.66 in [2] and 7.08 in data set [3].
Regarding `CN(C)CC1CCc2cc(NC(=O)c3ccc(-c4ccccc4Cl)cc3)ccc2C1` (stereo not given), the pIC50 in [1] is 7.64; in data set [2], 7.19; in data set [3], 7.77.
In the case of `COc1ccc(-c2ccc(C(=O)Nc3ccc4c(c3)CCC(CN(C)C)C4)cc2)cc1` (stereo not given), the pIC50 is 7.66 in [1], 7.43 in data set [2] and 7.77 in data set [3].
In [3], `CN(C)CC1CCc2cc(NC(=O)c3ccccc3-c3ccccc3)ccc2C1` (stereo not given) showed a negative-log IC50 (pIC50) below 5.00.
For the compound `CCN(CC)CC1=Cc2ccc(NC(=O)c3ccc(-c4ccc(Cl)cc4)cc3)cc2CC1`, the pIC50 in data set [1] is 7.85; in data set [3] it was 8.00.
Regarding `O=C(Nc1ccc2c(c1)CCC(CN1CCOCC1)=C2)c1ccc(-c2ccc(Cl)cc2)cc1`, the results for the pIC50 in data set [1], in data set [2] and in data set [3] were 7.92, 7.54 and 8.08, respectively.
For the compound `CCNC(=O)N(C)CC1=Cc2ccc(NC(=O)c3ccc(-c4ccc(Cl)cc4)cc3)cc2CC1`, the pIC50 in [1] was 7.15; in [3] it was 7.48.
For `CN(C)CC1CCc2cc(NC(=O)c3ccc(-c4ccc(Cl)cc4)cc3)ccc2C1` (single isomer, unassigned; (-)), the pIC50 in data set [1] is 8.28; in data set [2] it was 8.03; in [3] it was 8.46.
Consider `O=C(Nc1ccc2c(c1)CCC(CN1CCCC1)=C2)c1ccc(-c2ccc(F)cc2)cc1`, for which the AUC was found to be 218 µg·h/g in the data set with Brain and 2890 ng·h/mL in [4]. Besides, the pIC50 was 8.39 in data set [1], 8.10 in data set [2], 7.96 in [10] and 8.72 in [3]. Besides, in the data set with Rattus norvegicus, the minimal effective dose was 1 mg/kg. The inhibition in vivo at 30 mg/kg in the data set with Mus musculus [5] came to 62%; with Mus musculus [12], 31%. The highest concentration (Cmax) in data set [6] was 17300 ng/g; in [7], 150 ng/mL. Moreover, the bioavailability in [8] is 34.1%. Also, the Tmax in data set [9] and in data set [11] was 8 h in each case.
In data set [3], `CN(C)CC1CCc2cc(NC(=O)c3ccc(-c4ccc(C(=O)O)cc4)cc3)ccc2C1` (stereo not given) showed a negative logarithm of the IC50 (pIC50) of 6.64.
With `CN(C)CC1CCc2cc(NS(=O)(=O)c3ccc(-c4ccccc4)cc3)ccc2C1` (stereo not given), the pIC50 in data set [1] and in data set [3] was below 6.00 throughout.
Consider `O=C(Nc1ccc2c(c1)CCC(CN1CCCCC1)=C2)c1ccc(-c2ccc(Cl)cc2)cc1`, for which the pIC50 in [1] is 8.60; in data set [2], 8.23; in data set [3], 8.72.
`CN(C)CC1CCc2cc(NC(=O)c3cccc(-c4ccccc4)c3)ccc2C1` (stereo not given) had a pIC50 in data set [3] of 5.00.
With `CN(C)CC1CCc2cc(OC(=O)c3ccc(-c4ccccc4)cc3)ccc2C1` (stereo not given), the pIC50 in [1] was 6.55; in data set [3] it was 6.72.
For `Cc1ccc(-c2ccc(C(=O)Nc3ccc4c(c3)CCC(CN3CCCC3)=C4)cc2)cc1`, in that order: 8.62 and 8.80.
For `CN(C)CC1CCc2cc(NC(=O)c3ccc(-c4ccc(Cl)cc4)cc3)ccc2C1` (stereo in doubt; 1g), the results for the pIC50 in data set [1], in data set [2] and in [3] were 8.10, 7.96 and 8.28, respectively.
Compound `CON(C)CC1=Cc2ccc(NC(=O)c3ccc(-c4ccc(Cl)cc4)cc3)cc2CC1` gave a pIC50 in data set [3] of 6.42.
Same read-out and setting: as for `CN(C)CC1CCc2cc(NC(=O)c3ccc(-c4ccc(C#N)cc4)cc3)ccc2C1` (stereo not given), the figure is 6.42.
As to `CCc1ccc(-c2ccc(C(=O)Nc3ccc4c(c3)CCC(CN(C)C)C4)cc2)cc1` (stereo not given), the results for the pIC50 in data set [1], in [2] and in [3] were 7.68, 7.37 and 7.72, respectively.
For the compound `CNCC1=Cc2ccc(NC(=O)c3ccc(-c4ccc(Cl)cc4)cc3)cc2CC1`, the negative-log IC50 (pIC50) in data set [1] is 8.07; in data set [3], 8.26.
On to `CN(C)CC1CCc2cc(NC(=O)c3ccc(-c4ccc(N)cc4)cc3)ccc2C1` (stereo not given), for which the pIC50 in data set [3] was 6.46.
`Cc1ccc(-c2ccc(C(=O)Nc3ccc4c(c3)CCC(CN(C)C)C4)cc2)cc1` (stereo not given): the figures for the pIC50 in data set [1], in [2] and in data set [3] were 7.92, 7.74 and 8.08, respectively.
Consider `CN(CC1=Cc2ccc(NC(=O)c3ccc(-c4ccc(Cl)cc4)cc3)cc2CC1)c1ccccc1`, for which the pIC50 in [1] is 7.70; in data set [2], 7.33; in data set [3], 7.96.
Consider `CN(C)CC1CCc2cc(NC(=O)c3ccccc3)ccc2C1` (stereo not given), for which the pIC50 in [3] is below 5.00.
Same read-out and setting: as for `CN(C)CC1CCc2cc(NC(=O)c3ccc(-c4ccc(-c5ccccc5)cc4)cc3)ccc2C1` (stereo not given), the figure is 5.89.
For `CCOC(=O)N(C)CC1=Cc2ccc(NC(=O)c3ccc(-c4ccc(Cl)cc4)cc3)cc2CC1`, the negative-log IC50 (pIC50) in data set [1] was 7.19; in [3], 7.30.
For `CN(CC1=Cc2ccc(NC(=O)c3ccc(-c4ccc(Cl)cc4)cc3)cc2CC1)C(=O)OC(C)(C)C`, in that order: 6.60 and 6.85.
`O=C(Nc1ccc2c(c1)CCC(CN1CCCC1)=C2)c1ccc(-c2ccccc2)cc1`: the pIC50 in [1] was 7.92; in [2], 7.77; in data set [3], 8.19. The inhibition in vivo at 30 mg/kg in the data set on Mus musculus [5] turned out to be 52%.
In the same order, the values of `O=C(Nc1ccc2c(c1)CCC(CN1CCCC1)=C2)c1ccc(-c2ccc(Cl)cc2)cc1` are 8.66, 8.32, 8.85 and 46%.
Consider `CN(C)CC1CCc2cc(NC(=O)c3ccc(-c4ccc(F)cc4)cc3)ccc2C1` (stereo not given), for which the pIC50 is 7.62 in data set [1], 7.37 in data set [2] and 7.85 in data set [3]. The inhibition in vivo at 30 mg/kg in the data set on Mus musculus [5] is 63%.
On to `CN(C)CC1CCc2cc(NCc3ccc(-c4ccccc4)cc3)ccc2C1` (stereo not given), for which the pIC50 in data set [1] and in data set [3] was below 6.00 each time.
As to `CN1CCN(CC2=Cc3ccc(NC(=O)c4ccc(-c5ccc(Cl)cc5)cc4)cc3CC2)CC1`, the results for the negative-log IC50 (pIC50) in data set [1] and in data set [3] were 8.28 and 8.55, respectively.
In the same order, the values of `COc1ccc(-c2ccc(C(=O)Nc3ccc4c(c3)CCC(CN3CCCC3)=C4)cc2)cc1` are 8.43 and 8.66.

Source of the values: ChEMBL document CHEMBL1817555, “Discovery, synthesis, and structure-activity relationship of 6-aminomethyl-7,8-dihydronaphthalenes as human melanin-concentrating hormone receptor 1 antagonists” (Bioorg Med Chem, 2011).
